# Experimental data from different studies.
# PTGS2: Prostaglandin G/H synthase 2 (PTGS2, Homo sapiens, UniProt P35354)
# DYRK1B: Dual specificity tyrosine-phosphorylation-regulated kinase 1B (DYRK1B, Homo sapiens, UniProt Q9Y463)
Compound,target,test,conditions,measurement,value
O=c1cc(-c2ccc(O)cc2)oc2cc(O)cc(O)c12,PTGS2,"enzyme activity, inhibitor",0.49 µg/mL,inhibition,16.4%
NS(=O)(=O)c1ccc(Nc2nc(-c3ccc(F)cc3)c3ccccc3n2)cc1,"CREB-binding protein (CREBBP, Homo sapiens, UniProt Q92793)","binding, competition with immobilised ligand",1 µM,remaining binding,54%
Cc1cc2c(cc1N1C(=O)c3cccc4c(Cl)ccc(c34)C1=O)n(C)c(=O)n2C,"Transcription intermediary factor 1-beta (TRIM28, Homo sapiens, UniProt Q13263)","thermal stability, DSF",10 µM,ΔTm,0.3 °C
O=C(O)c1ccc2c(c1)nc(Nc1ccc(F)c(Cl)c1)c1ncncc12,DYRK1B,"enzyme activity, inhibitor, radiometric",1 µM,remaining activity,60%
C[S+]([O-])c1ccc(-c2nc(-c3ccncc3)c(-c3ccc(F)cc3)[nH]2)cc1 (centres unmarked),"Bromodomain testis-specific protein, BD2 (BRDT, Homo sapiens, UniProt Q58F21)","thermal stability, DSF",10 µM,ΔTm,0.59 °C
O=C(O)c1ccc2c(c1)nc(Nc1cccc(F)c1)c1ccncc12,DYRK1B,"enzyme activity, inhibitor, radiometric",1 µM,remaining activity,13%
O=C(O)c1ccc(O)cc1,PTGS2,"enzyme activity, inhibitor",0.49 µg/mL,inhibition,19.4%
Cc1cnc(Nc2ccc(OCCN3CCCC3)cc2)nc1Nc1cccc(S(=O)(=O)NC(C)(C)C)c1,"Bromodomain testis-specific protein, BD1 (BRDT, Homo sapiens, UniProt Q58F21)","thermal stability, DSF",10 µM,ΔTm,3.38 °C
